In the library only some 2.6% were active in any assay of this set; here they are far more common.
STEP inh: STEP (human) phosphatase inhibition; 360,000 compounds, 0.25% hits; inhibition, % at 20 µM; recombinant STEP, OMFP fluorogenic substrate, fluorescence;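 active means inhibition at 20 µM, scaled per plate between control wells, above about 37%, limit read from the data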;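 further: 0% = DMSO with enzyme and substrate and 100% = substrate only without enzyme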
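System: isolated STEP enzyme; schedule: 20 min enzyme reaction at room temperature, protected from light; medium: Bis-Tris buffer pH 6.0, 2.5 mM DTT, 0.005% Tween 20; signal: fluorescence, 480/540 nm; dosing: single compound dose of 20 µM, 1% DMSO final; also added: OMFP substrate, 25 µM final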
NadD block: inhibitors of Staphylococcus aureus NadD; inhibition, % at 20 µM; purified NadD enzyme, colorimetric absorbance read-out; 360,000 compounds, 0.78% hits; in the data active means inhibition above about 26%
rCAG binder: r(CAG) repeat RNA binding; inhibition, % at 3 µM; 370,000 compounds, 1.3% hits; TO-PRO-1 dye displacement fluorescence;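 active means inhibition above the plate cutoff, the mean of all test compounds on that plate plus 3 SD, cut at about 35% in these data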;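 further: 0% = DMSO alone and 100% = 100 µM mitoxantrone as full dye displacement; higher means more dye released from RNA so lower well fluorescence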
LMPTP inh: LMPTP (human) inhibition. P24666. recombinant LMPTP-A, OMFP fluorogenic substrate, fluorescence intensity. 360,000 compounds, 0.22% hits. inhibition, % at 20 µM;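 active means compounds that cut the enzyme signal by at least half of the control window in the single-dose screen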;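 further: plate controls were DMSO wells with enzyme plus substrate for no effect and substrate without enzyme for full effect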
Target sequence (P24666 whole entry, looked up): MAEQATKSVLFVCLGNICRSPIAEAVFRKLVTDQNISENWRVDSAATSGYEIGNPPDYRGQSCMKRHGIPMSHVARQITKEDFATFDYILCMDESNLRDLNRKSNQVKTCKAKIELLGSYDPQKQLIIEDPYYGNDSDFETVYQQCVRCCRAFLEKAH
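test system = LMPTP-A | amount = 0.625 nM LMPTP-A final | reagent = fluorogenic phosphatase substrate OMFP at 400 µM final | incubation = 50 min at room temperature | benchmarks = no-enzyme low control, uninhibited high control | medium = Bis-Tris pH 6.0, DTT, detergent | signal = fluorescence intensity of OMFP turnover product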
Scp1 inh: blocks human Scp-1 phosphatase activity; 340,000 compounds, 0.88% hits; inhibition, % at 20 µM; Recombinant Scp1, phosphopeptide, malachite green phosphate absorbance; AID 493091;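 active means inhibition above about 50% at 20 µM, limit read from the data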;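 further: plate controls were DMSO wells with enzyme for no effect and wells lacking enzyme for full effect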
Target sequence (Q9GZU7 76-261 limits assumed): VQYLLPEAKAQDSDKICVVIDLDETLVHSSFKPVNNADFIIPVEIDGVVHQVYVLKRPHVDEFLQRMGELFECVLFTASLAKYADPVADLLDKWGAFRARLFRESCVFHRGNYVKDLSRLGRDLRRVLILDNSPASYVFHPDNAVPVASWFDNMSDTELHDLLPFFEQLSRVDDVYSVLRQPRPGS
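Material – SCP-1 phosphatase catalytic domain, residues 76-261 · Buffer or medium – Acidic Tris acetate buffer with magnesium and detergent · Also added – Phospho 17-mer peptide substrate · Compound – single 20 µM dose, 1% DMSO · Times – 45 min room-temperature reaction, 5 min colour, 30 min stabiliser · Technique – Phosphate-binding colour reagent, absorbance read at 630 nm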
rCAG binder conf: r(CAG) RNA repeat binding, confirmation; shares compounds with rCAG binder; TO-PRO-1 dye displacement fluorescence; inhibition, % at 3 µM; 4,300 compounds, 70% hits; AID 652065;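 active means inhibition above a per-plate cutoff, the mean inhibition of sample wells plus 3 SD, cut at about 35% in these data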;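 further: loss of TO-PRO-1 fluorescence as compound displaces dye from 1x1 AA loop RNA; 0% = DMSO only wells and 100% = 100 µM mitoxantrone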
DNA CAG counter: disrupts DNA CAG TO-PRO-1 complex, flagging rCAG hits; shares compounds with rCAG binder; d(CAG) DNA oligo TO-PRO-1 dye displacement, fluorescence; AID 652068; inhibition, % at 3 µM; 4,300 compounds, 94% hits;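 active means inhibition above its plate's cutoff, the mean test-well inhibition plus 3 SD, cut at about 4.8% in these data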;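 further: 0% = DNA dye mix with DMSO and 100% = 100 µM mitoxantrone; hits displace the dye from DNA and so lower well fluorescence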
Active calls of the source: *; . = not tested or not shown; ! = not active in a repeat.

SMILES	STEP inh	NadD block	rCAG binder	LMPTP inh	Scp1 inh	rCAG binder conf	DNA CAG counter
CC(C)C(=O)Nc1cccc(C(=O)Nc2ccccc2C(=O)O)c1	-5	-5	8	0	-4	.	.
O=C(NCc1ccccc1)C1(C(=O)C2CC2)CC(c2ccccc2C(F)(F)F)=NO1 (centres undefined)	.	.	-1	.	.	.	.
Cc1ccc2c(c1)N(CCCC(=O)N(C)Cc1ccccc1F)C(=O)CO2	.	.	-1	.	.	.	.
O=C(CN1C(=O)/C(=C/c2ccco2)SC1=S)NC1CCS(=O)(=O)C1 (centres undefined)	45*	11	48*	7	58*	19	9.4*
Nc1c(C(=O)Nc2ccc(F)cc2)sc2nc(-c3ccco3)ccc12	-2	26	35*	4	-13	55*	26*
Cc1cc(NS(=O)(=O)c2ccc(NC(=S)NC(=O)/C=C/c3ccccc3)cc2)no1	2	7	71*	0	-7	47*	17*
CN=c1scc(-c2cccs2)n1/N=C/c1ccccc1O	-2	-2	5	3	-2	.	.
O=C(Nc1ccccc1[N+](=O)[O-])NC1CCCCN(Cc2ccc(Cl)cc2)C1=O (centres undefined)	.	.	4	.	.	.	.
O=C(NNC(=S)Nc1cccc(C(F)(F)F)c1)c1cccc(Cl)c1	-1	4	47*	2	-18	48*	14*
CC1(OC(=O)C2CCCC2)C(=O)C=C2C=C(c3ccsc3)N(C3CCCC3)C=C2C1=O (centres undefined)	3	4	6	2	0	.	.
Cc1nn(-c2cccc(Cl)c2)c2c1C(c1ccncc1)C(C#N)=C(N)O2 (centres undefined)	-2	4	36*	1	-4	27	5.2*
C=CCC12C=C(OC)C(=O)C(C1=O)C(c1ccc(OC)cc1)C2C (centres undefined)	.	.	2	.	.	.	.
Cc1ccc(C(=O)C2C(=O)c3ccccc3C2=O)cc1	5	-3	0	-2	-15	.	.
CCOC(=O)Cc1c(C)nc2c(-c3cccc(Br)c3)c[nH]n2c1=O	-1	6	72*	-2	2	47*	15*
CCOc1nc2ccccc2nc1NS(=O)(=O)c1ccc(Cl)cc1	-3	-8	40*	0	-7	27	4.6*
CC1C/C(=N\NC(N)=S)c2cc(Cl)ccc2S1 (centres undefined)	-2	5	1	1	-11	.	.
CC(C)CN1C[C@@H]2CSCCS(=O)(=O)N2C1=O	.	.	3	.	.	.	.
C=CCSc1nnc(-c2ccccc2NC(=O)CC)c(=O)[nH]1	0	-2	51*	0	-5	5	2
O=S1(=O)c2ccc(N3CCSCC3)cc2Oc2ccccc2CN1Cc1cn(Cc2cccc(F)c2)nn1	.	.	15	.	.	.	.
CC1CCC(C(C)C)C(OCC(O)C[N+]2(C)CCCCC2)C1 (centres undefined)	-1	7	-1	-1	13	.	.
Cc1ccc(C(=O)Nc2scc(-c3ccccc3)c2C(=O)O)cc1	2	-1	51*	-1	-7	34	8.8*
O=C(CN(Cc1ccccc1Cl)S(=O)(=O)c1ccc(Cl)cc1)N/N=C/c1ccc(C(=O)O)cc1	0	5	71*	1	7	55*	20*
O=C(COc1ccccc1Cl)Nc1ccc(C(=O)O)cc1NC(=O)COc1ccccc1Cl	-2	-2	67*	-1	3	53*	19*
Cc1ccc(CCNC(=O)C2CCN(S(=O)(=O)c3ccc4nc5c(c(C(=O)O)c4c3)CCCC5)CC2)cc1	0	3	50*	0	1	32	9.0*
CCOC(=O)C1=C(O)/C(=C/c2ccc(OCC(=O)O)c(OC)c2)SC1=Nc1ccc(OCC)cc1	0	-1	38*	1	-5	65*	21*
SMILES	STEP inh	NadD block	rCAG binder	LMPTP inh	Scp1 inh	rCAG binder conf	DNA CAG counter
Cc1[nH]c2ccccc2c1/C=C/c1cc[n+](C)cc1	-4	3	-77	6	34	.	.
COc1cc(/C=C2/SC(=S)N(Cc3ccccc3)C2=O)cc(Cl)c1O	-2	12	14	2	-13	.	.
COc1cc([N+](=O)[O-])ccc1NC(=S)NNC(=O)c1ccc2c(c1)OCO2	0	12	64*	-1	-8	57*	16*
CC(=O)O[C@@H]1CCC[C@@]2(C(=O)N(Cc3ccccc3)c3ccc(-c4c(C)noc4C)cc32)[C@H]1NC(=O)CCc1ccccc1	.	.	9	.	.	.	.
CCOC(=O)[C@]12CCCC=C1N(Cc1ccc(OC)cc1)C(=O)[C@@H]2CC(=O)NCc1ccccc1	.	.	3	.	.	.	.
CC1=NN(c2cccc(C(=O)O)c2)C(=O)/C1=C\C=C\c1ccco1	41*	0	56*	15	80*	64*	26*
CCOC(=O)[C@]12CCCCC/C=C\1N(CCc1ccc(Cl)cc1)C(=O)[C@H]2CC(=O)NCCC(C)C	.	.	2	.	.	.	.
O=c1cc(-c2ccc(O)c(O)c2)oc2ccc3ccccc3c12	4	16	41*	7	4	59*	28*
N=C1/C(=C/c2cccs2)C(=O)N=C2SN=C(SCc3ccccc3)N12	-1	3	75*	2	26	82*	50*
O=C(N/N=C/c1ccc(-c2ccc(S(=O)(=O)Nc3ncccn3)cc2)o1)c1cc2ccccc2cc1O	1	81*	82*	8	-18	75*	39*
C[n+]1ccccc1N1CCN(c2ccccc2Cl)CC1	1	16	0	1	15	.	.
CCCc1nn2c(N)c(/C=C3\C=Nc4ccccc43)c(=O)nc2s1	1	-5	51*!	3	-9	49*	14*
O=C(N[C@H](C(=O)N1CCC[C@H]1C(=O)NCCc1ccccc1Cl)C1CCCCC1)c1cccs1	.	.	1	.	.	.	.
O=C(C1CCCN1S(=O)(=O)c1ccc(F)cc1)N1CCc2ccccc2C1 (centres undefined)	.	.	2	.	.	.	.
O=c1[nH]c(Nc2ccccc2)cc2ccccc12	8	-2	-1	12	-10	.	.
COC(=O)C1=C(CS(=O)(=O)c2ccccc2)NC(=O)NC1c1ccc(O)cc1 (centres undefined)	-2	-6	0	-1	4	.	.
O=c1[nH]c2ccc(S(=O)(=O)N3CCC(Cc4ccccc4)CC3)cc2o1	0	3	48*	1	-1	46*	14*
CCOC(=O)CC[C@@]1(C(=O)OCC)C[C@@H](CC(=O)NCc2ccc(C)o2)C(=O)N2CCCC=C21	.	.	49*	.	.	2	1
O=C(O)c1cc(NC(=O)c2cccc(N3C(=O)c4ccccc4C3=O)c2)cc(C(=O)O)c1	-1	-4	8	-2	-7	.	.

Compound activity from PubChem.
